{"source": "ChEMBL document CHEMBL3784931", "about": "“Synthesis and evaluation of novel angiotensin II receptor 1 antagonists as anti-hypertension drugs” (Bioorg Med Chem, 2016)", "system": "Rattus norvegicus", "assay": "Antihypertensive activity in spontaneous hypertensive rat model assessed as reduction in mean blood pressure at 10 mg/kg, po administered for 2 hrs", "type": "functional, organism-based", "how_it_was_run": "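Male SHRs were randomized, n = 6 per group. Compound was suspended in DMSO/oleic acid (1:4) and given by oral gavage; vehicle controls got the same volume of solvent. SBP and DBP were recorded in conscious animals by noninvasive tail-artery manometry. MBP = (SBP − DBP)/3 + DBP. Data are mean ± SEM, with p < 0.05 taken as significant.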", "note": "Calls of active or inactive are those of the source. The rule behind the calls is not given here."}
{"smiles": "CCCCc1nc(Cl)c(CO)n1Cc1ccc(-c2ccccc2-c2nnn[nH]2)cc1", "values": [{"measurement": "Activity", "result": "Active"}]}
